Sampled rows, rich in hits. Any-hit rate of the full collection: about 2.2%.
FLuc inhib CS = counter-screen for luciferase assay inhibitors: firefly luciferase inhibition; AID 1006; ATPLite firefly luciferase biochemical luminescence, 10 min; inhibition, % at 10 µM; 1.5% of 200,000 active; P08659;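 active = inhibition above about 50% when tested at 10 µM, limit read from the data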
Target sequence (P08659 whole entry, looked up): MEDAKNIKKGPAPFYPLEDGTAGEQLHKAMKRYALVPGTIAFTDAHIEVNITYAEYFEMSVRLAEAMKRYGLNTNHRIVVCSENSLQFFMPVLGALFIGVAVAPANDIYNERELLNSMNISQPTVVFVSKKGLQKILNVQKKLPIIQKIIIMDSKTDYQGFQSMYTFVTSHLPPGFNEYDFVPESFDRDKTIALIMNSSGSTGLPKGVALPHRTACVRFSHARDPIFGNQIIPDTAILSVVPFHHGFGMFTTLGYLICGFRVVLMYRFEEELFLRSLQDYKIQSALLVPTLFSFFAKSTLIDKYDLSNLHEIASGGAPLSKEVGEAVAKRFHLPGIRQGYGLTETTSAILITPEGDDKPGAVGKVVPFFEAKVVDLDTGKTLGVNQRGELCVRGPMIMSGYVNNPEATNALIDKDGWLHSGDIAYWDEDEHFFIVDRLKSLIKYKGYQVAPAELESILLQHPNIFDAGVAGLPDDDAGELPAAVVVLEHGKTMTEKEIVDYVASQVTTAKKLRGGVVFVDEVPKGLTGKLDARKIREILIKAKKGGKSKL
NF-kB neuron act = NF-kB expression increase, human neuronal cells. NF-kB reporter expression; active compounds read high. fold change at 12.5 µM. 1.6% of 190,000 active; in the data active = fold change above about 3.3
FLuc stim CS = affects firefly luciferase, flagging false hits in luciferase stimulation screens. P08659. ATPlite luciferase biochemical, luminescence, 10 min; 0 = ATP-free wells, 1 = DMSO control. activation factor at 10 µM. 200,000 tested, under 10 active. AID 1027;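 active = luciferase activation factor, scaled between plate controls, of at least 2 with compound at 10 µM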
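Material: Luciferase/luciferin reagent mix; Doses: test compounds dosed from 2 mM stocks in 100% DMSO; Schedule: 10 min incubation after luciferase reagent addition, room temperature; Measured by: luminescence from luciferase reaction; Read-out: luminescence gain marking luciferase activators.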
C8 TRAIL sens = caspase-8 TRAIL sensitization; AID 624354; inhibition (viability loss, TRAIL sensitization), % at 10 µM; 1% of 360,000 active; NB7+C8 cells + TRAIL, ATPlite viability luminescence;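 active = compounds causing at least 50% loss of cell viability in the single-dose screen, relative to plate controls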
APP 5'UTR act = APP 5'UTR luciferase reporter activation; SH-SY5Y APP 5'UTR luciferase reporter, luminescence; zero percent = DMSO vehicle wells; activation, % at 2 µM; 1% of 190,000 active; AID 1276;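 active = activation above a set limit, based on mean plus 3 SD of controls, cut at about 140% in these data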
PPC-1+TRAIL kill = PPC-1 cancer cell killing with TRAIL present; PPC-1 cells + TRAIL, ATPLite viability luminescence; 0.41% of 220,000 active; cell killing (% activity), % at 4 µM or 5 µM;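 active = cell killing above 50% in the first pass at 4 µM, then a duplicate retest at 5 µM averaging 50% or more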;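 note: plate controls were cells with TRAIL plus DMSO for no effect and medium-only wells lacking cells for full effect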
An asterisk follows results filed as active; x = no result shown.

SMILES	FLuc inhib CS	NF-kB neuron act	FLuc stim CS	C8 TRAIL sens	APP 5'UTR act	PPC-1+TRAIL kill
CN(C)S(=O)(=O)c1ccc(-c2csc(N/N=C/c3ccco3)n2)cc1	x	x	x	72*	x	12
COc1ccc(NC(=O)C2c3ccccc3OCC(=O)N2Cc2cccnc2)cc1 (stereo unspecified)	x	x	x	0	x	x
CCOC(=O)N1CCN(C(=O)c2noc(C(C)C)c2[N+](=O)[O-])CC1	-10	1.4	1.1	1	19	25
O=C(COC(=O)c1ccccc1C(=O)c1ccc(Cl)c([N+](=O)[O-])c1)NC1CCCCCC1	3	1	1	94*	8	16
CCOC(=O)c1cocc1C(=O)O	x	x	x	-18	x	x
Cc1cccc(-n2ncc3c(NCc4ccco4)ncnc32)c1	13	2.6	0.9	4	49	2
COCCCn1c(=O)c2ccccc2n(CC(=O)NCCC2=CCCCC2)c1=O	x	x	x	10	x	x
Cc1cccc(NC(=O)Nc2cc(C)cc(C)n2)c1	26	2.7	0.7	13	173*	38
Cc1ccc(C(=O)NCC(=O)N2CCCCCCC2)cc1C	x	x	x	-12	x	x
Cc1nc2nc(-c3ccccc3)cn2nc1C	46	4.7*	0.5	-9	98	29
CC1CCN(C(=O)CNC(=O)c2cccc(OC(F)F)c2)CC1	-4	1.4	1	3	15	x
COCOCCn1cc(CN2CCS(=O)(=O)N(Cc3ccc(-c4ccncc4)cc3)C(CC(C)C)C2=O)nn1 (stereo unspecified)	x	x	x	14	x	x
O=c1c2c(nc3cc(-c4cccc(Cl)c4)[nH]n13)CCC2	47	5.4*	0.5	13	143*	10
O=C(N/N=C/c1ccccc1F)c1cc2c(ccc3ccccc32)o1	x	x	x	3	x	x
COc1ccc(O)c(C(=O)c2cnn(-c3ccccc3)c2)c1	x	x	x	4	x	x
CCOC(=O)/C=C/[C@H]1CCc2cccc(Cl)c2O1	x	x	x	12	x	x
Cc1cc(C)n2nc(C(=O)Nc3ccc4c(c3)CCC4)nc2n1	52*	2.4	0.5	26	37	29
CCN(CC)c1ccc(C(=C2C=CC(=[N+](CC)CC)C=C2)c2ccc(S(=O)(=O)O)cc2S(=O)(=O)[O-])cc1	x	x	x	9	x	x
CCOC(=O)C1=C(NC(=S)NC(=O)c2ccccc2)c2ccccc2CC1C(C)C (stereo unspecified)	-6	3.7*	1.1	10	-6	16
Cn1c(=O)c2c(ncn2CC(=O)OCC(=O)NCc2ccccc2Cl)n(C)c1=O	-4	1.3	1	8	-5	5
Cc1nn(CC(=O)NCCCN2CCC(Cc3ccccc3)CC2)c(=O)c2cc(-c3ccccc3)nn12	x	x	x	23	x	x
O=C(N/N=C/c1ccccc1Cl)c1n[nH]c2c1CCCC2	38	0.96	0.6	41	131	42
CNc1ccc(/C=C2\CSc3ccccc3C2=O)cc1[N+](=O)[O-]	55*	0.77	0.4	23	38	21
COC(=O)c1ccc(CSc2nc3c(c(=O)[nH]2)CCC3)cc1	x	x	x	22	x	x
COc1cccc(C(=O)Nc2ccc(C3CC3(Cl)Cl)cc2)c1 (stereo unspecified)	58*	5.7*	0.4	49*	94	21
SMILES	FLuc inhib CS	NF-kB neuron act	FLuc stim CS	C8 TRAIL sens	APP 5'UTR act	PPC-1+TRAIL kill
CC(C)CCn1cnc2c([nH]c3cccc(Cl)c32)c1=O	-3	1.4	1	52*	5	12
O=C(O)c1cccc(N/N=C/C2=C(Cl)c3cc(Cl)ccc3SC2)c1	3	5.2*	1	-7	195*	0
C=CCn1c(COc2ccc(Cl)cc2)nnc1SCC(=O)N/N=C/c1cccc(O)c1	-6	1.2	1.1	19	2	11
C(=N\NC1=Nc2cccc3cccc1c23)/c1ccccn1	66*	6.2*	0.3	71*	78	37
COc1ccc(C(=O)Nc2cc(OC)cc(OC)c2)cc1	66*	2.5	0.3	30	125	30
O=C(Nc1ccc(NC(=O)C2CC2)nc1)c1cnccn1	10	1.3	0.9	0	-3	4
O=C1NC(=S)N/C1=C\c1ccc(N2CCOCC2)cc1	78*	1.3	0.2	9	10	38
CC(NC(=O)Nc1nnc(C(F)(F)F)s1)(C(F)(F)F)C(F)(F)F	-2	0.49	1	51*	-1	8
O=C(N/N=C/c1cccc(NC(=O)c2ccc(Cl)cc2)c1)c1ccc(O)cc1	x	x	x	61*	x	30
Cc1cc(-c2nn(-c3ccccc3F)cc2CNCCc2cnc[nH]2)c(C)s1	3	1	1	-17	24	6
Cc1ccc(N=Nc2c(O)n(CN3CCOCC3)c3ccccc23)cc1	22	2.9	0.8	0	167*	6
Cc1cc(C)nc(Nc2nc3ccccc3s2)n1	8	1.2	0.9	6	147*	4
NNC(=O)c1cc(-c2cccs2)nc2ccccc12	x	x	x	2	x	12
O=C(CCl)N(CCCNC(=O)C(F)(F)F)c1ccc([N+](=O)[O-])cc1	x	x	x	95*	x	21
O=C1OCCC1Sc1nnc(-c2ccc(O)cc2)o1 (stereo unspecified)	14	0.92	0.9	3	-17	21
Oc1c(C=Nc2cccc3cccnc23)sc2ccccc12	82*	1.8	0.2	x	20	3
CN(CC(=O)Nc1ccc(F)c(F)c1F)C(=O)/C=C/c1ccco1	x	x	x	7	x	x
O=C1C(Br)=C(c2ccccc2)C(c2ccccc2)=C1c1ccccc1	x	x	x	82*	x	x
CC1(C)C(=O)Nc2ccccc2N1C(=O)COC(=O)COc1ccc(C#N)cc1	x	x	x	-9	x	x
c1ccc2c(c1)Cn1c-2nc2ccccc21	64*	4.7*	0.4	26	76	26
O=C(N/N=C/c1ccc(O)cc1)c1ccc(NC(=O)c2ccccc2Br)cc1	-3	0.81	1	11	-2	9
O=C1NC(c2ccc(Br)cc2)=N/C1=C/c1ccco1	48	0.9	0.5	-6	140*	3
C=Cc1ccc(Cn2c(C)c(C(=O)NCc3ccc(Cl)c(Cl)c3)sc2=O)cc1	x	x	x	54*	x	x
O=C1c2c(O)ccc(O)c2C(=O)c2c(NCCNCCO)ccc(NCCNCCO)c21	x	x	x	82*	x	x
Cc1cccc(NC(=S)NNC(=O)c2sccc2C)c1	35	2	0.6	9	118	-6
SMILES	FLuc inhib CS	NF-kB neuron act	FLuc stim CS	C8 TRAIL sens	APP 5'UTR act	PPC-1+TRAIL kill
CC(=O)c1cccc(NC(=S)NC(=O)c2ccccc2)c1	34	3.8*	0.7	9	71	17
COc1ccccc1C1CC(c2cccc(NS(C)(=O)=O)c2)=NN1S(=O)(=O)c1ccccc1 (stereo unspecified)	x	x	x	1	x	x
CCCc1cc(=O)n2[nH]c(-c3ccc(Cl)cc3)cc2n1	x	x	x	0	x	x
CN(C)S(=O)(=O)c1ccc(-c2csc(N/N=C/c3ccc(O)cc3)n2)cc1	x	x	x	85*	x	-4
Cc1ccc(C(=O)N/N=C2\CCc3ccccc32)c(C)c1	62*	5.7*	0.4	48	127	24
O=C(Nc1ccc2c(c1)CCC2)c1ccc(Br)o1	35	3.3	0.6	18	116	27
COC(=O)c1sccc1NC(=O)C1C2C=CC(C2)C1C(=O)O (stereo unspecified)	-6	1.4	1.1	3	18	11
CCC(C)(C)NC(=O)C(NS(=O)(=O)c1cccs1)c1ccccc1 (stereo unspecified)	x	x	x	1	x	x

Screening results from PubChem BioAssay.
